# Data: ChEMBL document CHEMBL3244361, “B/C-cis- and -trans-1,3,4,9,10,10a-Hexahydro-2H-10,4a-methanoiminoethanophenanthrene (homo- and homoisomorphinan) derivatives as analgesics” (J Med Chem, 1977)
# The source made the active and inactive calls. The rule behind the calls is not given here.
# Columns and labels:
# Mus musculus [1] = experiment: Analgesic activity in sc dosed mouse by hot plate assay; assay type: functional
# Rhesus monkey [2] = experiment: Physical dependence capacity in rhesus monkey assessed as suppression/precipitation of abstinence syndrome at 0.4 to 6.4 mg/kg; assay type: organism-based, Macaca mulatta; set-up: dose 0.4-6.4 mg/kg; conditions: in vivo
# In short: (§1)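 Monkey single-dose suppression test for physical dependence capacity. Abstinence signs were scored for suppression or precipitation across the dose range given in each line.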
# Rhesus monkey [3] = experiment: Physical dependence capacity in rhesus monkey assessed as suppression/precipitation of abstinence syndrome at 0.5 to 4 mg/kg; assay type: organism-based, Macaca mulatta; set-up: dose 0.5-4 mg/kg; conditions: in vivo; in short: as §1
# Rhesus monkey [4] = experiment: Narcotic antagonist activity in morphine-dependent monkey assessed as precipitation of abstinence syndrome; assay type: functional, organism-based; conditions: Macaca mulatta; in short: as §1
# Rhesus monkey [5] = experiment: Physical dependence capacity in rhesus monkey assessed as suppression/precipitation of abstinence syndrome at 4 mg/kg; conditions: in vivo
# Rhesus monkey [6] = experiment: Physical dependence capacity in rhesus monkey assessed as suppression/precipitation of abstinence syndrome at 0.5 to 8 mg/kg; assay type: organism-based, Macaca mulatta; set-up: dose 0.5-8 mg/kg; conditions: in vivo; in short: as §1
# Rhesus monkey [7] = experiment: Physical dependence capacity in rhesus monkey assessed as suppression/precipitation of abstinence syndrome at 0.5 to 1 mg/kg; assay type: organism-based, Macaca mulatta; set-up: dose 0.5-1 mg/kg; conditions: in vivo; in short: as §1
# Mus musculus [8] = species: Mus musculus
# Mus musculus [9] = experiment: Toxicity in mouse at 50 mg/kg, sc; assay type: organism-based; set-up: dose 50 mg/kg, route subcutaneous; conditions: in vivo
SMILES,ED50 (Mus musculus [1]) [mg/kg],Activity (Rhesus monkey [4]),also measured
CN1CC[C@]23c4c5ccc(O)c4O[C@H]2[C@@H](O)C=C[C@H]3[C@H]1C5.Cl [MORPHINE HYDROCHLORIDE],1.2,–,–
Br.CN1CC[C@]23CCCC[C@H]2[C@@H](Cc2ccc(O)cc23)C1,0.8,–,Activity (Rhesus monkey [2]): Non-toxic
C=CCN1CC[C@]23CCCC[C@@H]2[C@@H](Cc2ccc(O)cc23)C1 (relative stereo),19.6,inactive,Activity (Rhesus monkey [3]): Non-toxic
COc1ccc2c(c1)[C@@]13CCCC[C@H]1[C@@H](C2)CN(C)CC3,3.4,–,–
Br.CN1CC[C@]23CCCC[C@@H]2[C@@H](Cc2ccc(O)cc23)C1,2.1,–,Activity (Rhesus monkey [5]): Toxic
Oc1ccc2c(c1)[C@@]13CCCC[C@H]1[C@@H](C2)CN(CC1CC1)CC3 (relative stereo),6.2,inactive,Activity (Rhesus monkey [6]): Non-toxic
C=CCN1CC[C@]23CCCC[C@H]2[C@@H](Cc2ccc(O)cc23)C1 (relative stereo),–,inactive,Activity (Rhesus monkey [7]): Non-toxic; ED50 (Mus musculus [8]): inactive
COc1ccc2c(c1)[C@@]13CCCC[C@@H]1[C@@H](C2)CN(C)CC3,8.1,–,–
Oc1ccc2c(c1)[C@@]13CCCC[C@@H]1[C@@H](C2)CN(CC1CC1)CC3 (relative stereo),–,inactive,Activity (Mus musculus [9]): Toxic; Activity (Rhesus monkey [3]): Non-toxic
